Reference: ChEMBL document CHEMBL5653631, “A Potent and Selective ULK1 Inhibitor Suppresses Autophagy and Sensitizes Cancer Cells to Nutrient Stress” (iScience, 2018)
Blank lines part the entries; values can stand above or below the molecule they belong to.

Assays:
[1] = target: Cyclin-dependent kinase-like 3 (Homo sapiens) (UniProt Q8IVW4); assay: Inhibition of human recombinant CDKL3 at 500 nM related to control ULK1
[2] = target: T1, Serine/threonine-protein kinase 17A (Homo sapiens) (UniProt Q9UEE5); assay: Inhibition of human recombinant DRAK1 at 40 nM in presence of ATP by radiometric assay relative to control
T1 sequence (whole entry): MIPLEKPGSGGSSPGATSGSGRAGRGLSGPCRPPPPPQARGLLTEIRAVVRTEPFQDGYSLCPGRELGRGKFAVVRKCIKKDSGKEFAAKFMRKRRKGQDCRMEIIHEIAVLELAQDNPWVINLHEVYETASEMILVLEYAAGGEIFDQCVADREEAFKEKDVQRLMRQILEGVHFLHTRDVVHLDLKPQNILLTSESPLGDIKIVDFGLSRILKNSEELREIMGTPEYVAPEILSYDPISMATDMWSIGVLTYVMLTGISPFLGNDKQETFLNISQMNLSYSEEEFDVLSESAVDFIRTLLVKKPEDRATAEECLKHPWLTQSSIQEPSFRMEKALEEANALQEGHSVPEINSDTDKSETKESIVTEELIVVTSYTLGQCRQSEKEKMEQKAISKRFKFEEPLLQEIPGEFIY

[3] = target: T2, MAP kinase-activated protein kinase 5 (Homo sapiens) (UniProt Q8IW41); assay: Inhibition of human recombinant MAPKAPK5 at 40 nM in presence of ATP by radiometric assay relative to control
T2 sequence (whole entry): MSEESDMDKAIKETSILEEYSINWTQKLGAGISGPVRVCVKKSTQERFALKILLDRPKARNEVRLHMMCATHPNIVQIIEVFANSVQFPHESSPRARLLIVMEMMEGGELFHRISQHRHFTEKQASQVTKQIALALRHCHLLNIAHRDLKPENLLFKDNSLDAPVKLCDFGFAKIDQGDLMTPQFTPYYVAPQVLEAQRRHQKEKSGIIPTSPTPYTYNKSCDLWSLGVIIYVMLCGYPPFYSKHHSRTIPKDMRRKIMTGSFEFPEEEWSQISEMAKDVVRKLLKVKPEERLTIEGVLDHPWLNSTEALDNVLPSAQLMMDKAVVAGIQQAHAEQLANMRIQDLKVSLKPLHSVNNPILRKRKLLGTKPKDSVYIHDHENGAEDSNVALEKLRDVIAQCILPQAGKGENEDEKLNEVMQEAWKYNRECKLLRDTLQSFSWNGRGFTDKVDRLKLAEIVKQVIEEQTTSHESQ

[4] = target: Serine/threonine-protein kinase MRCK alpha (Homo sapiens) (UniProt Q5VT25); assay: Inhibition of human recombinant MRCKa at 40 nM in presence of ATP by radiometric assay relative to control
Sequence of Serine/threonine-protein kinase MRCK alpha (Homo sapiens) (Q5VT25 whole entry): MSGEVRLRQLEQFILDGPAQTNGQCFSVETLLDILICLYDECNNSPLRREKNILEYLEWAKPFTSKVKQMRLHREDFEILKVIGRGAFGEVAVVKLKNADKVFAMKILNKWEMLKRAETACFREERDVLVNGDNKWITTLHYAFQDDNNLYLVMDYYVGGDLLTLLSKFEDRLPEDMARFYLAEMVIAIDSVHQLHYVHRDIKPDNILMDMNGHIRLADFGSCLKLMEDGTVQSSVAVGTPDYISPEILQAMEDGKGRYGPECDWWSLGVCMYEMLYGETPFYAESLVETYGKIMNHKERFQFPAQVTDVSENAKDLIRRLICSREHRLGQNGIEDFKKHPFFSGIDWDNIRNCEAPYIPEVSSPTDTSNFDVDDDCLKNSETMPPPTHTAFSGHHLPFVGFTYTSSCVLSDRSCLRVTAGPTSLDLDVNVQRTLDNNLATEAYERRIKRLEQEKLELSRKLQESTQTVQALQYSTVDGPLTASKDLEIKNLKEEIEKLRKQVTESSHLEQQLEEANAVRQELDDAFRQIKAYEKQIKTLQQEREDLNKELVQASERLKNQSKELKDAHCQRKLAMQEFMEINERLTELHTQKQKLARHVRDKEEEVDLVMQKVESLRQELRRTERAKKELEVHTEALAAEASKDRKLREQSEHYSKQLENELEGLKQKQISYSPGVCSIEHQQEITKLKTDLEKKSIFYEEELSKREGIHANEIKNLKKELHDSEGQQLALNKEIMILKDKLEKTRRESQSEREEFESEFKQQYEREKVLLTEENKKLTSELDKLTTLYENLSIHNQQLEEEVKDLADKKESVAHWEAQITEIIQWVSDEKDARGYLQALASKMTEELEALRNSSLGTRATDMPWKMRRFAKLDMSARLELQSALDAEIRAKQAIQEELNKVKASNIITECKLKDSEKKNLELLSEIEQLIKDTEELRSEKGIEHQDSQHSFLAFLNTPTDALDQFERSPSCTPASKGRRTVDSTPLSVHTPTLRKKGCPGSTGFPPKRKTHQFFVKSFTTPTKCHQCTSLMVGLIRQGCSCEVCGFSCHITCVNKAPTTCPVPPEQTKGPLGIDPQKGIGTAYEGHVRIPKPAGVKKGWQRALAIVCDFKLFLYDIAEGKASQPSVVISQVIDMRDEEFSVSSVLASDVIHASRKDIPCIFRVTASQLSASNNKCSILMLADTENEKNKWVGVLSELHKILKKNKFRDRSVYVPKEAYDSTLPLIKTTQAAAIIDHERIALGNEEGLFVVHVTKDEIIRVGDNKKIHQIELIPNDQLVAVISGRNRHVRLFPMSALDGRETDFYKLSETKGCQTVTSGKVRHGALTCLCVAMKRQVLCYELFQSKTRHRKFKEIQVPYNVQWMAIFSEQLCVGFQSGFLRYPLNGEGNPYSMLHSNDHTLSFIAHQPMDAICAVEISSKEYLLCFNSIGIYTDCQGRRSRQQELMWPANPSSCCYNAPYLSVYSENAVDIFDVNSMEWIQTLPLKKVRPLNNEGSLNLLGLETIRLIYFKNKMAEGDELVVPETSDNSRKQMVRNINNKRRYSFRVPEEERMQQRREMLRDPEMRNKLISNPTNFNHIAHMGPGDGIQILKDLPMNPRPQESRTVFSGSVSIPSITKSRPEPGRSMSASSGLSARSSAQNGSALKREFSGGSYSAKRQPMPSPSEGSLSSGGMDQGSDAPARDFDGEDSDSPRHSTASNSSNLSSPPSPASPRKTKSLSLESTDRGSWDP

[5] = target: Serine/threonine-protein kinase PAK 4 (Homo sapiens) (UniProt O96013); assay: Inhibition of human recombinant PAK4 at 40 nM in presence of ATP by radiometric assay relative to control
[6] = target: Serine-protein kinase ATM (Homo sapiens) (UniProt Q13315); assay: Inhibition of human recombinant ATM at 40 nM related to control ULK1
Sequence of Serine-protein kinase ATM (Homo sapiens) (Q13315 whole entry): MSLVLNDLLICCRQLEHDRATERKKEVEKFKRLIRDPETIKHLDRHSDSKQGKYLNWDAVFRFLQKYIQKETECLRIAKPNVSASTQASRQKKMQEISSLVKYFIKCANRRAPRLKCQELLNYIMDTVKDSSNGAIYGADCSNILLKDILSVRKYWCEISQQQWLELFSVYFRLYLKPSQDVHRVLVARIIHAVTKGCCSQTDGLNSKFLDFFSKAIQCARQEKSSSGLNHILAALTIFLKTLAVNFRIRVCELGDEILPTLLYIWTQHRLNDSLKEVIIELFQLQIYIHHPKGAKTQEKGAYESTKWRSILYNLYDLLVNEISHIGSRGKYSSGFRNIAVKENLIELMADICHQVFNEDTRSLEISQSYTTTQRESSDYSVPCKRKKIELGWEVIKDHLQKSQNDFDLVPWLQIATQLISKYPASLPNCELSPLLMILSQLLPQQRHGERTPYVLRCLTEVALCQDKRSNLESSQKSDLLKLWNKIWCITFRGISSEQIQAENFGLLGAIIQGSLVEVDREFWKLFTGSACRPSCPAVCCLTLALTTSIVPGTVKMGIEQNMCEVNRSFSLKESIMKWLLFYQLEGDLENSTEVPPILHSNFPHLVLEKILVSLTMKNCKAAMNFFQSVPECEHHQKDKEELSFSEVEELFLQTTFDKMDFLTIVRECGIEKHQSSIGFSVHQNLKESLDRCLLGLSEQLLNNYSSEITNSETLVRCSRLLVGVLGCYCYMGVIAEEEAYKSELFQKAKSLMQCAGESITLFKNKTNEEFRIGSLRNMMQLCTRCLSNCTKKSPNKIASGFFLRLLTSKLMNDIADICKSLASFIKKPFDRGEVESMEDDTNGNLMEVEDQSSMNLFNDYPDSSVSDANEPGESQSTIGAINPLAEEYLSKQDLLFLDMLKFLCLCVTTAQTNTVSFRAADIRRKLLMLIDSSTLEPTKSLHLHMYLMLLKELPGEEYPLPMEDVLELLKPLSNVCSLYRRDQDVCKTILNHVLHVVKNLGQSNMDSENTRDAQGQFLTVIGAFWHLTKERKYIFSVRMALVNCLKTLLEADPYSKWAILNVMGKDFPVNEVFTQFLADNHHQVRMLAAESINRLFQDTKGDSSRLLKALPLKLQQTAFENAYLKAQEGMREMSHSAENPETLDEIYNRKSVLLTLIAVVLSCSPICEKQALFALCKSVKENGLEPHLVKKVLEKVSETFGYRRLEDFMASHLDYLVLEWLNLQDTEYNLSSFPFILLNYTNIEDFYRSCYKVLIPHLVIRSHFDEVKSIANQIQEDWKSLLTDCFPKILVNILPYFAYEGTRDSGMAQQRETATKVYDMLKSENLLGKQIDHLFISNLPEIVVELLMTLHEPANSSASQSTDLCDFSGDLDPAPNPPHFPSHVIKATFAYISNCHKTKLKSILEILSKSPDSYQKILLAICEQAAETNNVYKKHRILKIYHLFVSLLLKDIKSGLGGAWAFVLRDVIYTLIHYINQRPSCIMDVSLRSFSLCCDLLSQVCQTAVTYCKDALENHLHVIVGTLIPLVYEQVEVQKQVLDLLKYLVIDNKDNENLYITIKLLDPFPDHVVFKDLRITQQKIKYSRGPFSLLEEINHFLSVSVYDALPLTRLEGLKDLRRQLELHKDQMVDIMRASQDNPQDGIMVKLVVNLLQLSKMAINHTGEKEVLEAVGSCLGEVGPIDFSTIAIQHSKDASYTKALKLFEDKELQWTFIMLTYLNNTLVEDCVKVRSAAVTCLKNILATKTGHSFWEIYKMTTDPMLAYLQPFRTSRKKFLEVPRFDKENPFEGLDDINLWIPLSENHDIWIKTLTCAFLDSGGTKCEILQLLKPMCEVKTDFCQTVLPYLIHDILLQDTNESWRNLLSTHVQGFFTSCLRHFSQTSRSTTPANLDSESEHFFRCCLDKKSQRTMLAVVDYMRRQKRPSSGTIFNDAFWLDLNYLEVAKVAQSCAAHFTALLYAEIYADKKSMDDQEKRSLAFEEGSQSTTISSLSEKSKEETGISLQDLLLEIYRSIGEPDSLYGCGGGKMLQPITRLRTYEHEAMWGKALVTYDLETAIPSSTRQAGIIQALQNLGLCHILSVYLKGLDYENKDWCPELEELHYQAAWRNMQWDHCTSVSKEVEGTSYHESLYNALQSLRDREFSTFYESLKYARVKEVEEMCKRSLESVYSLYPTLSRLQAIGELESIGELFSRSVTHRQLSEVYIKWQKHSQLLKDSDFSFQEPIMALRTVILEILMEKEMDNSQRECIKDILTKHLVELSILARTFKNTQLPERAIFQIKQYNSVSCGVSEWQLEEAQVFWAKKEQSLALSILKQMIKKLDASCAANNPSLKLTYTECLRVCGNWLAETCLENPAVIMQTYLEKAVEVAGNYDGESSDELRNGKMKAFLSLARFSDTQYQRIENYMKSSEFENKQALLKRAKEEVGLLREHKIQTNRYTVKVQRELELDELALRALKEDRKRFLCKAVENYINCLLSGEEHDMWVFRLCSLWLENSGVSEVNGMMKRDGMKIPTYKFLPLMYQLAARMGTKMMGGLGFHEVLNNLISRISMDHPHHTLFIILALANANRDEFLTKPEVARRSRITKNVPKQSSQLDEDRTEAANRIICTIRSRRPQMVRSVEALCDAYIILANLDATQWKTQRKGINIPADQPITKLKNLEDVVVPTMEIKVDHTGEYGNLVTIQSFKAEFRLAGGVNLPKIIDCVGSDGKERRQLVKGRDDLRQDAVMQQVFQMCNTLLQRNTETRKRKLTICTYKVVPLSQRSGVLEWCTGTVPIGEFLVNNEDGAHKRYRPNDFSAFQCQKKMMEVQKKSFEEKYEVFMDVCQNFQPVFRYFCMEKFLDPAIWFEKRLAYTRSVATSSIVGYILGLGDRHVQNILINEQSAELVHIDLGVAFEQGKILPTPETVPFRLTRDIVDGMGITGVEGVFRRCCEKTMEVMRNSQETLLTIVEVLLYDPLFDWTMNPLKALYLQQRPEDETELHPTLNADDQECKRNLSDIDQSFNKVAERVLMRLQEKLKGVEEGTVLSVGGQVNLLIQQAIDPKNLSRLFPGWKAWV
How it was run: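 Radiometric activity assays in a panel of 327 human recombinant kinases, each run in duplicate at one inhibitor concentration. Activity remaining is expressed as percent of vehicle control, and percent inhibition is calculated as 100% minus percent activity remaining.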

[7] = target: T1, Serine/threonine-protein kinase 17A (Homo sapiens); assay: Inhibition of human recombinant DRAK1 at 40 nM related to control ULK1
[8] = target: Casein kinase I isoform gamma-2 (Homo sapiens) (UniProt P78368); assay: Inhibition of human recombinant CK1g2 at 15 nM related to control ULK1
[9] = target: T3, Protein kinase C epsilon type (Homo sapiens) (UniProt Q02156); assay: Inhibition of human recombinant PKCe at 15 nM related to control ULK1
T3 sequence (whole entry): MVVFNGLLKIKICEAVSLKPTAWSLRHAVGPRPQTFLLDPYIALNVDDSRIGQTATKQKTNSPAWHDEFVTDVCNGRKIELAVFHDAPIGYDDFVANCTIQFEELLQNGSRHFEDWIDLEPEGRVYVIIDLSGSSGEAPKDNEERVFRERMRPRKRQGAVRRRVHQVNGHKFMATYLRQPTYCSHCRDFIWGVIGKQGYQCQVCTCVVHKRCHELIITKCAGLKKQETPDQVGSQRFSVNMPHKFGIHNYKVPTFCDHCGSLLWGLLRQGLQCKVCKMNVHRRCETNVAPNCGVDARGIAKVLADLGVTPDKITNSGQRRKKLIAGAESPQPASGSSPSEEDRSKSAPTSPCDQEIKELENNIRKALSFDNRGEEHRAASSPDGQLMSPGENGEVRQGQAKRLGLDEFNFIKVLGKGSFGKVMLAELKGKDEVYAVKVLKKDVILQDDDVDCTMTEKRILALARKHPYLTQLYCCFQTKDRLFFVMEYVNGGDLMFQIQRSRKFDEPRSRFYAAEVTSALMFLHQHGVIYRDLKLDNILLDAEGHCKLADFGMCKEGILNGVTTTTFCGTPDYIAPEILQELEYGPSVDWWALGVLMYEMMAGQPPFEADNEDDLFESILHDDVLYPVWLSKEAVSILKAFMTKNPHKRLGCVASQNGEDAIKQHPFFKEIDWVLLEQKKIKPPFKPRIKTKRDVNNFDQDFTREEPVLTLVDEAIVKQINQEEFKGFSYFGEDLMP

[10] = target: T4, Serine/threonine-protein kinase Sgk1 (Homo sapiens) (UniProt O00141); assay: Inhibition of human recombinant SGK1 at 15 nM related to control ULK1
T4 sequence (whole entry): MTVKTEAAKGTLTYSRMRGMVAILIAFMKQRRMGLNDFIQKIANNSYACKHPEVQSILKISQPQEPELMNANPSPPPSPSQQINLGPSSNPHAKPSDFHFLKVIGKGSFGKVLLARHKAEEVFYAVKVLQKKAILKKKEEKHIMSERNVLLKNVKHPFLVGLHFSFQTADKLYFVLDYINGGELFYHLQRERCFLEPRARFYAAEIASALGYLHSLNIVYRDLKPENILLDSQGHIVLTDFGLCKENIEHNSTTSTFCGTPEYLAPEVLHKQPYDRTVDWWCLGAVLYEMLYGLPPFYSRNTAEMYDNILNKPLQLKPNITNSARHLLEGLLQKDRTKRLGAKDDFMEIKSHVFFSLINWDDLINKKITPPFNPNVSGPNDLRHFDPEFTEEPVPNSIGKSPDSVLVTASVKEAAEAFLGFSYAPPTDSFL

- fold change (FC) [1]: 0
Compound: CNC(=O)c1ccccc1Oc1nc(Nc2cc(OC)c(OC)c(OC)c2)ncc1Br

- inhibition [2]: 78%
- inhibition [3]: 0%
- inhibition [4]: 2%
- inhibition [5]: 8%
- fold change (FC) [6]: 0.07
- fold change (FC) [7]: 1.07
Compound: O=C(N[C@@H](C1CC1)C(F)(F)F)c1cc(-c2cnn3cc(-c4ccc(F)cc4)cnc23)cs1

- fold change (FC) [8]: 0
- fold change (FC) [9]: 0
- fold change (FC) [10]: 0.05
Compound: CC(C)[C@H](NC(=O)c1cc(-c2cnn3cc(-c4ccc(OCCN5CCCCC5)cc4)cnc23)cs1)C(F)(F)F
